Results collected from several papers.
Compare with care: the assays were run in different laboratories.

CC(C)(Nc1nc(-c2ccccn2)nc2ccccc12)c1ccccn1
concentration (female BALB/c mouse, plasma; intravenous, 1 mg/kg, 8 h): 6 ng/mL

O=C(O)C1CCN(c2ncc(-c3ccc4c(c3)OCCCO4)s2)CC1
concentration (male Swiss mouse, plasma; oral, 30 mg/kg, 8 h, single dose): 4540 ng/mL

CC(C)(C)c1cc(NC(=O)Nc2ccc(Oc3ccnc4[nH]c(=O)cnc34)cc2F)n(-c2ccccc2)n1
concentration (BALB/c mouse, plasma; oral, 10 mg/kg/day, 24 h): ~1000 nM

Cc1ccc(-c2cccc3cnc(Nc4ccc(C(=O)N5CCOCC5)cc4)nc23)cn1
concentration (mouse, plasma; intraperitoneal, 10 mg/kg, 2 h): 0 nM

O=c1nc(N2CCN(CC3CCCCC3)CC2)sc2c([N+](=O)[O-])cc(C(F)(F)F)cc12
concentration (CD-1 mouse, plasma; intravenous, 10 mg/kg, 8 h): 44.4 ng/mL

CN(C)c1ncnc2[nH]cc(-c3cccc(Cl)c3)c12
concentration (mass spectrometry; female C57BL/6 mouse, plasma; intraperitoneal, 20 mg/kg, 30 min, single dose): 8700 nM

COc1ccc2[nH]c3c(C)c4ccnc(C(=O)N[C@H](C)CN(C)C)c4cc3c2c1
concentration (male C57BL/6 mouse, brain; intraperitoneal, 10 mg/kg, 2 h, single dose): 260 nM

CC(C)Oc1cccc(-c2cnc(N3CCC(C(N)=O)CC3)s2)c1
concentration (male Swiss mouse, plasma; oral, 30 mg/kg, 15 min, single dose): 416 ng/mL

CC(C)CN(C[C@@H](O)[C@H](Cc1ccccc1)NC(=O)O[C@H]1CO[C@H]2OCC[C@H]21)S(=O)(=O)c1ccc(N)cc1
concentration (BALB/c mouse, brain; intravenous, 2.5 mg/kg, 3 h): 1.19 ng/g

CN(C(=O)n1cnc(-c2ccc[n+]([O-])c2)c1)C1CCCCC1
concentration (male CD-1 mouse, plasma; oral, 10 mg/kg, 8 h): 83 ng/mL

O=c1cc(-c2ccccc2)oc2c(O)c(O)ccc12
concentration (male CD-1 mouse, brain; oral, 50 mg/kg, 30 min): 18 ng/g

O=S(=O)(c1cccc(C(F)(F)F)n1)N1CCc2ccc(OCc3c(F)cccc3Cl)cc21
concentration (mouse, plasma; intraperitoneal, 10 mg/kg, 2 h): 290 nM

O=C(N/N=C/c1ccc2ccccc2c1)c1ccc(O)cc1
concentration (male C57BL/6 mouse, plasma; intraperitoneal, 30 mg/kg, 2 h): ~200 nM

O=S(=O)(c1ccc(-c2ccc3nccc(Nc4ccncn4)c3c2)cc1)N1CCOCC1
concentration (female BALB/c mouse, plasma; intraperitoneal, 10 mg/kg, 1 h): 1290 ng/mL

COc1cc(F)c([C@@H]2CNC(=O)[C@H]2NC(=O)Nc2ccccc2)c(F)c1
concentration (C57BL/6 mouse, plasma; oral, 0.3 mg/kg, 2 h): 3 nM

O=S(=O)(c1cccc(C(F)(F)F)c1)N1CCc2ccc(OCc3c(Cl)cncc3Cl)cc21
concentration (mouse, plasma; intraperitoneal, 10 mg/kg, 2 h): 890 nM

c1ccc(-c2nc(N3CCC(c4ccccn4)C3)c3ccccc3n2)nc1 (stereo not drawn)
concentration (female BALB/c mouse, plasma; oral, 50 mg/kg, 24 h): 63.5 ng/mL

CC(C)Cc1nn(C)c(=O)c2c(SCCCO)n(Cc3cccc4ccccc34)cc12
concentration (mouse, plasma; intraperitoneal, 20 mg/kg, 7 days, single dose): 0 nM
